Test results as given in ChEMBL document CHEMBL5653631, “A Potent and Selective ULK1 Inhibitor Suppresses Autophagy and Sensitizes Cancer Cells to Nutrient Stress” (iScience, 2018).

Tests used:
[1] = biological target: T1, MAP kinase-activated protein kinase 5 (Homo sapiens) (UniProt Q8IW41); assay: Inhibition of human recombinant MAPKAPK5 at 40 nM related to control ULK1
T1 sequence (whole entry): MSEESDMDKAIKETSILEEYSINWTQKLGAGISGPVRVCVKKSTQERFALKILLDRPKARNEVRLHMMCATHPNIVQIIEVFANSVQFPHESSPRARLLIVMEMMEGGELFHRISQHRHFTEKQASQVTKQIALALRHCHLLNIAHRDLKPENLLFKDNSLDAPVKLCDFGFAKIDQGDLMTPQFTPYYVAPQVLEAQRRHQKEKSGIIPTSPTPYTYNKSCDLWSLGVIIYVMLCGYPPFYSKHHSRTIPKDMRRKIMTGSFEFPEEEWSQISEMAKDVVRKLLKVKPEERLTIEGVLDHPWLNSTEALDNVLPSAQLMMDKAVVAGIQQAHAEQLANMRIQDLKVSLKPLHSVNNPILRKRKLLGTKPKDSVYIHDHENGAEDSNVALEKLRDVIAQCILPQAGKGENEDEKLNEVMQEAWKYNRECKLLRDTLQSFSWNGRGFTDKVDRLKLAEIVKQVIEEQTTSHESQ

[2] = biological target: Transcription initiation factor TFIID subunit 1-like (Homo sapiens) (UniProt Q8IZX4); assay: Inhibition of human recombinant TAF1L at 40 nM in presence of ATP by radiometric assay relative to control
[3] = biological target: Dual specificity tyrosine-phosphorylation-regulated kinase 1B (Homo sapiens) (UniProt Q9Y463); assay: Inhibition of human recombinant DYRK1B at 40 nM in presence of ATP by radiometric assay relative to control
Dual specificity tyrosine-phosphorylation-regulated kinase 1B (Homo sapiens), sequence (Q9Y463 whole entry, looked up): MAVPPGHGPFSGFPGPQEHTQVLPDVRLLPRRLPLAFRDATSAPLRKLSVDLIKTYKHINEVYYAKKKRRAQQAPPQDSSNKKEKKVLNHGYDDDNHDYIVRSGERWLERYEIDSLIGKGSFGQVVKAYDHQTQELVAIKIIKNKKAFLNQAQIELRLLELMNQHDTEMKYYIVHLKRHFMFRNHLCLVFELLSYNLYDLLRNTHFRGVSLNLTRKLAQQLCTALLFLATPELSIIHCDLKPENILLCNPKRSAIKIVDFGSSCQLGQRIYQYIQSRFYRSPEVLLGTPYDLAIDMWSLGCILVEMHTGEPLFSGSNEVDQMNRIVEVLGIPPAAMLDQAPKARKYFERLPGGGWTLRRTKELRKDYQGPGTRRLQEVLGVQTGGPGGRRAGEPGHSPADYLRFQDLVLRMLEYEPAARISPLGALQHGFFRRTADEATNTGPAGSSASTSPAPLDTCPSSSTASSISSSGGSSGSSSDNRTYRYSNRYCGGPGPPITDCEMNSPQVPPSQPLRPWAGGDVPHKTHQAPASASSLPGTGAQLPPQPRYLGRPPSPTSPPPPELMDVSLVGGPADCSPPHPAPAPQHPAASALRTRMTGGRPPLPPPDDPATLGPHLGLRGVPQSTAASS

[4] = biological target: T2, Activin receptor type-1B (Homo sapiens) (UniProt P36896); assay: Inhibition of human recombinant ALK4 at 40 nM in presence of ATP by radiometric assay relative to control
T2 sequence (whole entry): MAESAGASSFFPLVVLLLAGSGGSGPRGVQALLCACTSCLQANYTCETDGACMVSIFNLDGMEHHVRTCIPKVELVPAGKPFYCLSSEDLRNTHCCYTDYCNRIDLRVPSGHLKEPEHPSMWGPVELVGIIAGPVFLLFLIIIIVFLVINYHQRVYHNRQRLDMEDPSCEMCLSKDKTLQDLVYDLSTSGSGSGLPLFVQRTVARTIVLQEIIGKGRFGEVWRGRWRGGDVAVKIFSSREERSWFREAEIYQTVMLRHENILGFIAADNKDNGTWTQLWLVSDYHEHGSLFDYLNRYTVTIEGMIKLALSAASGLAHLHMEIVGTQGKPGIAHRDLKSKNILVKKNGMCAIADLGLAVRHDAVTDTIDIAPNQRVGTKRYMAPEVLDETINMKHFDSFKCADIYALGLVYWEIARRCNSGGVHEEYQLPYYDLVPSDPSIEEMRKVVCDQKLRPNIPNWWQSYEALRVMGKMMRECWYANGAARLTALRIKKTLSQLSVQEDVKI
Method in brief: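 Panel of 327 recombinant human kinases, each assayed in vitro by radiometric activity assay in duplicate at a single inhibitor concentration per compound, chosen with reference to its ULK1 inhibition. Activity remaining was expressed as percent of vehicle control, and percent inhibition was calculated as 100 minus percent activity remaining.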

[5] = biological target: Wee1-like protein kinase 2 (Homo sapiens) (UniProt P0C1S8); assay: Inhibition of human recombinant Wee1B at 40 nM in presence of ATP by radiometric assay relative to control
Wee1-like protein kinase 2 (Homo sapiens), sequence (P0C1S8 whole entry, looked up): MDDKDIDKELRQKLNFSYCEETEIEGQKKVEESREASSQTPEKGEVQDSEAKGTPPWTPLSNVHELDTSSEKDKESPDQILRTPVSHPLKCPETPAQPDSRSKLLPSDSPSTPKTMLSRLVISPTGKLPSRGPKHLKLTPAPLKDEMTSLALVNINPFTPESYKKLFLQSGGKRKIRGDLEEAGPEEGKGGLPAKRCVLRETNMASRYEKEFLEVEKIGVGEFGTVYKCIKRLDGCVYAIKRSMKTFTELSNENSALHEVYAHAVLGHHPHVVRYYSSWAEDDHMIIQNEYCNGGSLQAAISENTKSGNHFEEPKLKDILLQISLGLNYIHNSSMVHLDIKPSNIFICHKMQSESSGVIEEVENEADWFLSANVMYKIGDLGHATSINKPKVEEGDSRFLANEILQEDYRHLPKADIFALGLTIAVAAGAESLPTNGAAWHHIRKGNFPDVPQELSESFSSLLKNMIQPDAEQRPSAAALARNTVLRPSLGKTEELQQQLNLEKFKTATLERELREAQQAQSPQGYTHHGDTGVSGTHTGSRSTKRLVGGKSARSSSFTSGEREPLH

[6] = biological target: Ribosomal protein S6 kinase alpha-6 (Homo sapiens) (UniProt Q9UK32); assay: Inhibition of human recombinant RSK4 at 500 nM in presence of ATP by radiometric assay relative to control
Ribosomal protein S6 kinase alpha-6 (Homo sapiens), sequence (Q9UK32 whole entry): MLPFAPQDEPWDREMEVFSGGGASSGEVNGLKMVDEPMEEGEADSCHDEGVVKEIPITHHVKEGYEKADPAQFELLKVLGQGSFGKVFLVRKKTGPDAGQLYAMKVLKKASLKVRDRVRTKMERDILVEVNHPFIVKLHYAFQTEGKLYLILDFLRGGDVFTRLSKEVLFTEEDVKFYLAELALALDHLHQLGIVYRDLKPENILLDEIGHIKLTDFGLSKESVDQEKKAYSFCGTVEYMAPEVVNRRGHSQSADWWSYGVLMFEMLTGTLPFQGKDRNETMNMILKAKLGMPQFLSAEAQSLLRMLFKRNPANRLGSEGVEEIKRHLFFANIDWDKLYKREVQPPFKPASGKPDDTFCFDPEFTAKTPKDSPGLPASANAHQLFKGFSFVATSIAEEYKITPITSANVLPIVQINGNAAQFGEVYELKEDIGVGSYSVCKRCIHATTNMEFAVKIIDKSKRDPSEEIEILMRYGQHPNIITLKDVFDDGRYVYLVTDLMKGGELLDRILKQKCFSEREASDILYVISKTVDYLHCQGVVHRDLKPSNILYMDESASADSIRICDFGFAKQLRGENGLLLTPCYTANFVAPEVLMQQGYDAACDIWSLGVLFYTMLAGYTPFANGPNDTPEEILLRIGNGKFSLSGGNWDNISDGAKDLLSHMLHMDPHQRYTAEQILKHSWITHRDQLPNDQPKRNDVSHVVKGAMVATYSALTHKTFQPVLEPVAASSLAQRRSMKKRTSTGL

[7] = biological target: T3, Myosin-IIIb (Homo sapiens) (UniProt Q8WXR4); assay: Inhibition of human recombinant MYO3B at 500 nM in presence of ATP by radiometric assay relative to control
T3 sequence (whole entry): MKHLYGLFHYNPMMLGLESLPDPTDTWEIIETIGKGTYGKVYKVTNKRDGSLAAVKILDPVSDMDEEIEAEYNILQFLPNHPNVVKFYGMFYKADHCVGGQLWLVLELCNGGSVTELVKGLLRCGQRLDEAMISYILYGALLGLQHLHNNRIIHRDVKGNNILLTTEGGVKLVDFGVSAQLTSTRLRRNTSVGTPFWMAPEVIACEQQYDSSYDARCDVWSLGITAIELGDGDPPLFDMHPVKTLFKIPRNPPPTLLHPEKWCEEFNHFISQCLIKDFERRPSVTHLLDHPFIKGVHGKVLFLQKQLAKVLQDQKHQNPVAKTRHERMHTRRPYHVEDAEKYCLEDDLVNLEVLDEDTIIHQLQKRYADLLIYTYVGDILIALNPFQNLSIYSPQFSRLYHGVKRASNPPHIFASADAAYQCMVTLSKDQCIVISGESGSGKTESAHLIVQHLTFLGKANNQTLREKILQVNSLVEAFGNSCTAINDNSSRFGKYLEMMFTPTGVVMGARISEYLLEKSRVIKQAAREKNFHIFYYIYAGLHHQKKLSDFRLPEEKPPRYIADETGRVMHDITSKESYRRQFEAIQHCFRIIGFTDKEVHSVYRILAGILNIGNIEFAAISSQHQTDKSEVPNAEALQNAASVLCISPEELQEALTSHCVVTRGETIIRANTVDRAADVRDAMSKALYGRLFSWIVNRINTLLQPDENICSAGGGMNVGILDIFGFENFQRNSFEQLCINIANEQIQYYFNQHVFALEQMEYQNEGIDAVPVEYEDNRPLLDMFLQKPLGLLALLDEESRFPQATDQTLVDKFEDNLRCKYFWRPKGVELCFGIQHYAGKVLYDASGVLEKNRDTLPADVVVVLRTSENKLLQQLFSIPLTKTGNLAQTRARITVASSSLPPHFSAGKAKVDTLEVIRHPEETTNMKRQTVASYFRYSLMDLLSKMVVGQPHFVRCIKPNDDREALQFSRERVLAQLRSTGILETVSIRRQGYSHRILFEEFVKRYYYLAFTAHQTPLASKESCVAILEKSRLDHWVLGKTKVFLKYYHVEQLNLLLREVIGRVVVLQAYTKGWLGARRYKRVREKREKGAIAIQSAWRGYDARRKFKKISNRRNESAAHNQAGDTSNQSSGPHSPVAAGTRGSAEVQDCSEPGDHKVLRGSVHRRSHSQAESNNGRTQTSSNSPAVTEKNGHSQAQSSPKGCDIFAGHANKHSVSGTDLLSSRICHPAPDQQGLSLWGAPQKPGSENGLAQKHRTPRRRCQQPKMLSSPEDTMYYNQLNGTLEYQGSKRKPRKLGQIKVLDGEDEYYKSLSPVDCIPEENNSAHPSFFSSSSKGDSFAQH

[8] = biological target: TGF-beta receptor type-2 (Homo sapiens) (UniProt P37173); assay: Inhibition of human recombinant TGFbR2 at 15 nM in presence of ATP by radiometric assay relative to control
TGF-beta receptor type-2 (Homo sapiens), sequence (P37173 whole entry): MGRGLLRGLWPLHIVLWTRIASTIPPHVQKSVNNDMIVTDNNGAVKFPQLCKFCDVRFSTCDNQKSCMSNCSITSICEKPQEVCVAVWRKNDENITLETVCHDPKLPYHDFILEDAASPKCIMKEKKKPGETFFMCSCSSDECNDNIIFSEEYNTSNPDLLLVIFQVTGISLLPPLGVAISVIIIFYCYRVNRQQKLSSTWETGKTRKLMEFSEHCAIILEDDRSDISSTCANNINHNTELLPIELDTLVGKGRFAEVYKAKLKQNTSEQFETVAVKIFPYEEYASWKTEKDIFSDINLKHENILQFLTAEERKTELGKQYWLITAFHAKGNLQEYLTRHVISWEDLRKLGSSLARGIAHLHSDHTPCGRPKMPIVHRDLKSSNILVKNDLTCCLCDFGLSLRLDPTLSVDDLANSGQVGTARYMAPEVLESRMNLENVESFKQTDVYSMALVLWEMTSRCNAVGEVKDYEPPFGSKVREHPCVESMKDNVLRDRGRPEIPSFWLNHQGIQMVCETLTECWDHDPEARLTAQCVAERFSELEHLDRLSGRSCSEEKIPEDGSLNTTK

[9] = biological target: Vascular endothelial growth factor receptor 2 (Homo sapiens) (UniProt P35968); assay: Inhibition of human recombinant KDR at 15 nM in presence of ATP by radiometric assay relative to control
Vascular endothelial growth factor receptor 2 (Homo sapiens), sequence (P35968 whole entry): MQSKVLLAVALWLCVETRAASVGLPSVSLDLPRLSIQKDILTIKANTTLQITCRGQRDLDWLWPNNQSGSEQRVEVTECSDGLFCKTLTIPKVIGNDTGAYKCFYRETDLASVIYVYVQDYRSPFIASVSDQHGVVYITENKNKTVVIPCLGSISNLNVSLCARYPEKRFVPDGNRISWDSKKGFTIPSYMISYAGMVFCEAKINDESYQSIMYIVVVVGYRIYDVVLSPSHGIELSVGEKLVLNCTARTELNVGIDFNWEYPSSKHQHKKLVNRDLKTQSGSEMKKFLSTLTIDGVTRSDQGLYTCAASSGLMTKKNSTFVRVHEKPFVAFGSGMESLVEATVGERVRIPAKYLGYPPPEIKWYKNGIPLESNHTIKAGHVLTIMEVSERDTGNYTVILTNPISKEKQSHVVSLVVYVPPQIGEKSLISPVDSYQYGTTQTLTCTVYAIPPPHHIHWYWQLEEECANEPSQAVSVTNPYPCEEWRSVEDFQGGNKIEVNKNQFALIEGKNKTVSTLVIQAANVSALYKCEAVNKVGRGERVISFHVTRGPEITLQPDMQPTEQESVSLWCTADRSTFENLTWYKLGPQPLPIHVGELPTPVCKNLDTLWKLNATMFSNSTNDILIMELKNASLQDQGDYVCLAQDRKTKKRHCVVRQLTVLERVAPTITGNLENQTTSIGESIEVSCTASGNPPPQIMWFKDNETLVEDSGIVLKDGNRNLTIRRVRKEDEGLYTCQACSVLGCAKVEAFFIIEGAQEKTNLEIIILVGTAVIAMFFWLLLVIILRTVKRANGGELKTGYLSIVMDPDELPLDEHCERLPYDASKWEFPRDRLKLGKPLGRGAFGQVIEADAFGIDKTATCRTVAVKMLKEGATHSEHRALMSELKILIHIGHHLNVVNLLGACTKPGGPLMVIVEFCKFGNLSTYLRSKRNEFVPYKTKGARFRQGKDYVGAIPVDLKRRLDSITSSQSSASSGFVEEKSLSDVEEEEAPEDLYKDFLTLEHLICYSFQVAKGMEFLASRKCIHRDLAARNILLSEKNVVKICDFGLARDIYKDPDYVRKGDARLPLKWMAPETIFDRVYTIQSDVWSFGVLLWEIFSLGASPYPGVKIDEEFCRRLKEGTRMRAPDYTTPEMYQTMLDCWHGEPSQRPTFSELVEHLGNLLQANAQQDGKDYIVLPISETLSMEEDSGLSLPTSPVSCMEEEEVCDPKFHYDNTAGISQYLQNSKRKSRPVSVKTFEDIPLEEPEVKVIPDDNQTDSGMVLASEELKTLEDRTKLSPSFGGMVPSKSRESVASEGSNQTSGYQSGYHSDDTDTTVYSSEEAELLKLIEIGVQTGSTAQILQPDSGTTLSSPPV

## O=C(N[C@@H](C1CC1)C(F)(F)F)c1cc(-c2cnn3cc(-c4ccc(F)cc4)cnc23)cs1
[1]
  fold change (FC): 0
[2]
  inhibition: 47%
[3]
  inhibition: 31%
[4]
  inhibition: 0%
[5]
  inhibition: 0%

## CNC(=O)c1ccccc1Oc1nc(Nc2cc(OC)c(OC)c(OC)c2)ncc1Br
[6]
  inhibition: 33%
[7]
  inhibition: 11%

## CC(C)[C@H](NC(=O)c1cc(-c2cnn3cc(-c4ccc(OCCN5CCCCC5)cc4)cnc23)cs1)C(F)(F)F
[8]
  inhibition: 42%
[9]
  inhibition: 20%
